Measured values taken from ChEMBL document CHEMBL1124246, “Evaluation of the side arm of (naphthylvinyl)pyridinium inhibitors of choline acetyltransferase” (J Med Chem, 1988).
pIC50: −log10 of the molar value. Active and inactive are the calls of the source. The calls are words filed in the database; no cut-off is given here.

Assays:
[1] = target: T1, Acetylcholinesterase (Rattus norvegicus, UniProt P37136); assay: Inhibition of acetylcholinesterase (AChE) activity; conditions: read-out: I50
T1 sequence (P37136 whole entry): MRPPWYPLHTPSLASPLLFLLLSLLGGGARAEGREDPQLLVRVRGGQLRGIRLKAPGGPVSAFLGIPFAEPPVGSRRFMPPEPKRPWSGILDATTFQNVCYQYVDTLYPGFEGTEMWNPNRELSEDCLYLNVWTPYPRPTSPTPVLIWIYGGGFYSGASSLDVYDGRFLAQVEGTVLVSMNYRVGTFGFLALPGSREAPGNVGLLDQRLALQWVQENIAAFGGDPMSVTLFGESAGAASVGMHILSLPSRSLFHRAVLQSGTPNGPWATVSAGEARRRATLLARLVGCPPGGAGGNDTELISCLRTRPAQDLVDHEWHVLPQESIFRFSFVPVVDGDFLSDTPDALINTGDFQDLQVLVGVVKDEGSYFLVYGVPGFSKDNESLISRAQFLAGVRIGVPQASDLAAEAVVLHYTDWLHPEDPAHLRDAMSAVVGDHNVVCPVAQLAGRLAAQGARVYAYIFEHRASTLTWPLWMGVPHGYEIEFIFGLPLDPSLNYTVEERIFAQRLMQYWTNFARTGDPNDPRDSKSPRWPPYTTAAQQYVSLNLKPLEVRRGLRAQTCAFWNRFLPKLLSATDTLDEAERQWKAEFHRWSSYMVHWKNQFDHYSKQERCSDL

[2] = Degree of specificity expressed as the ratio of I50 of AChE to I50 of ChAT
Summary of the method: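 Ratio of AChE I50 to ChAT I50. ChAT: partially purified rat brain enzyme, 3 min at 37 °C, 0.1 mM [14C]acetyl-CoA, 5 mM choline. AChE: commercial enzyme, 10 min at 37 °C, [14C]acetylcholine, 1% Triton-X. Radiometric read-out for both; inhibitors tested 10^-3–10^-8 M.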

[3] = target: T2, Choline O-acetyltransferase (Rattus norvegicus, UniProt P32738); assay: (§1) Inhibition of choline acetyltransferase (ChAT) activity; conditions: read-out: I50
T2 sequence (P32738 whole entry): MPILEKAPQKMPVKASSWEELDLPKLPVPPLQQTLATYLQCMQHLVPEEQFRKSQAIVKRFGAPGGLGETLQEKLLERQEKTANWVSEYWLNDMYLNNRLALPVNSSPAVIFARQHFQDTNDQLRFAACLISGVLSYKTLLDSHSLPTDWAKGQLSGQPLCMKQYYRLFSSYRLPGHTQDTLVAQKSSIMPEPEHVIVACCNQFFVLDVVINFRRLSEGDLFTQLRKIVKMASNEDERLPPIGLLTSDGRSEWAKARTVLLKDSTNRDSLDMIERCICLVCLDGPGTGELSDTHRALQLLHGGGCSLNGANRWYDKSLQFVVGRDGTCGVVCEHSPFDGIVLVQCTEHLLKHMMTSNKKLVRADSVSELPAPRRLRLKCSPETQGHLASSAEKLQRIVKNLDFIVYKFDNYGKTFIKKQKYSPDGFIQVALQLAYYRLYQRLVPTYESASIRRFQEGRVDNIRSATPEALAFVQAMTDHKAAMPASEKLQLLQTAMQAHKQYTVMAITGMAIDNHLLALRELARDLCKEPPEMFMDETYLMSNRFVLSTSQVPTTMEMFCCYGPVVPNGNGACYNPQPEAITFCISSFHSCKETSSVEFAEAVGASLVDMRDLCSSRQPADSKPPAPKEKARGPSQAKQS

[4] = target: T3, Acetylcholinesterase (Rattus norvegicus) (UniProt P37136)
T3 sequence (whole entry): T1 sequence (P37136 whole entry)

[5] = target: T2, Choline O-acetyltransferase; assay: as §1; conditions: read-out: I50; remark: listed apart in the source
Summary of the method: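 Rat brain enzyme, partially purified (through CM-Sephadex batch elution), stored -20 °C, diluted for linear kinetics. Radiolabelled product counted by scintillation. Inhibitors tested 10^-3–10^-8 M; I50 reported.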

[6] = target: T4, Choline O-acetyltransferase (Rattus norvegicus) (UniProt P32738); assay: Inhibition of choline acetyltransferase (ChAT) activity; NI is no inhibition observed up to 0.001 M
T4 sequence (whole entry): T2 sequence (P32738 whole entry)

Row | SMILES | pIC50 [1] | Ratio [2] | pIC50 [3] | I50 [4] | pIC50 [5] | I50 [6]
1 | Cc1c[n+](CCN)ccc1/C=C/c1cccc2ccccc12 | 4.52 | 6 | 5.30 | – | – | –
2 | CCCC[n+]1ccc(/C=C/c2cccc3ccccc23)cc1 | 5.41 | 11 | 6.43 | – | – | –
3 | O=C(O)C[n+]1ccc(/C=C/c2cccc3ccccc23)cc1 | – | > 22 | 4.34 | inactive | – | –
4 | Cc1c[n+](CCO)ccc1/C=C/c1cccc2ccccc12 | 4.57 | 16 | 5.77 | – | – | –
5 | NC(=O)NC(=O)C[n+]1ccc(/C=C/c2cccc3ccccc23)cc1 | 3.85 | 38 | 5.43 | – | – | –
6 | NC(=O)C[n+]1ccc(/C=C/c2cccc3ccccc23)cc1 | 4.10 | 296 | 6.57 | – | – | –
7 | CC(=O)C[n+]1ccc(/C=C/c2cccc3ccccc23)cc1 | 4.51 | 8 | 5.43 | – | – | –
8 | NCC[n+]1ccc(/C=C/c2cccc3ccccc23)cc1 | 4.19 | 16 | 5.41 | – | – | –
9 | CCNC(=O)NC(=O)CBr | – | – | – | inactive | 3.60 | –
10 | NC(=O)NC(=O)CBr | – | – | – | inactive | 3.89 | –
11 | C[n+]1ccc(/C=C/c2cccc3ccccc23)cc1 | 4.52 | 77 | 6.41 | – | – | –
12 | NCCC[n+]1ccc(/C=C/c2cccc3ccccc23)cc1 | 3.66 | 42 | 5.28 | – | – | –
13 | OCCC[n+]1ccc(/C=C/c2cccc3ccccc23)cc1 | 4.44 | 28 | 5.89 | – | – | –
14 | CCC[n+]1ccc(/C=C/c2cccc3ccccc23)cc1 | 4.76 | 92 | 6.72 | – | – | –
15 | OCC[n+]1ccc(/C=C/c2cccc3ccccc23)cc1 | 4.17 | 40 | 5.77 | – | – | –
16 | Cc1cnccc1/C=C/c1cccc2ccccc12 | – | > 25 | 4.40 | inactive | – | –
17 | CCOC(=O)C(C(=O)OCC)[n+]1ccc(/C=C/c2cccc3ccccc23)cc1 | 3.30 | 24 | 4.68 | – | – | –
18 | O=C(O)CC[n+]1ccc(/C=C/c2cccc3ccccc23)cc1 | 3.00 | 25 | 4.40 | – | – | –
19 | Cc1c[n+](CC(N)=O)ccc1/C=C/c1cccc2ccccc12 | 4.35 | 132 | 6.47 | – | – | –
20 | CCCCCCC(C)OC(=O)CC(=O)C[n+]1ccc(/C=C/c2cccc3ccccc23)cc1 (stereo not given) | 3.46 | 7 | 4.30 | – | – | –
21 | CCOC(=O)C[n+]1ccc(/C=C/c2cccc3ccccc23)c(C)c1 | 5.00 | 8 | 5.92 | – | – | –
22 | C[N+]1=CC=NC1/C=C/c1cccc2ccccc12 (stereo not given) | 4.29 | – | – | – | – | inactive
23 | Cc1c[n+](CCC(=O)O)ccc1/C=C/c1cccc2ccccc12 | 3.12 | 17 | 4.35 | – | – | –
24 | O=C(CBr)C[n+]1ccc(/C=C/c2cccc3ccccc23)cc1 | 4.40 | 4 | 5.00 | – | – | –
25 | C(=C\c1cccc2ccccc12)/c1ccncc1 | – | > 26 | 4.42 | inactive | – | –
26 | CCOC(=O)C[n+]1ccc(/C=C/c2cccc3ccccc23)cc1 | 4.49 | 32 | 6.00 | – | – | –
27 | O=C(CO)C[n+]1ccc(/C=C/c2cccc3ccccc23)cc1 | – | > 200 | 5.52 | – | – | –
28 | CCNC(=O)NC(=O)C[n+]1ccc(/C=C/c2cccc3ccccc23)cc1 | 3.89 | 33 | 5.41 | – | – | –
